In ChEMBL document CHEMBL1157184, “Hymenoic acid, a novel specific inhibitor of human DNA polymerase lambda from a fungus of Hymenochaetaceae sp” (Bioorg Med Chem, 2008):
Active and inactive are the calls of the source. No cut-off for these calls is given here.

Key:
[1] = molecular target: T1, DNA polymerase alpha subunit B (Bos taurus) (UniProt Q58D13); assay: Inhibition of calf DNA polymerase alpha at 200 uM
T1 sequence (whole entry): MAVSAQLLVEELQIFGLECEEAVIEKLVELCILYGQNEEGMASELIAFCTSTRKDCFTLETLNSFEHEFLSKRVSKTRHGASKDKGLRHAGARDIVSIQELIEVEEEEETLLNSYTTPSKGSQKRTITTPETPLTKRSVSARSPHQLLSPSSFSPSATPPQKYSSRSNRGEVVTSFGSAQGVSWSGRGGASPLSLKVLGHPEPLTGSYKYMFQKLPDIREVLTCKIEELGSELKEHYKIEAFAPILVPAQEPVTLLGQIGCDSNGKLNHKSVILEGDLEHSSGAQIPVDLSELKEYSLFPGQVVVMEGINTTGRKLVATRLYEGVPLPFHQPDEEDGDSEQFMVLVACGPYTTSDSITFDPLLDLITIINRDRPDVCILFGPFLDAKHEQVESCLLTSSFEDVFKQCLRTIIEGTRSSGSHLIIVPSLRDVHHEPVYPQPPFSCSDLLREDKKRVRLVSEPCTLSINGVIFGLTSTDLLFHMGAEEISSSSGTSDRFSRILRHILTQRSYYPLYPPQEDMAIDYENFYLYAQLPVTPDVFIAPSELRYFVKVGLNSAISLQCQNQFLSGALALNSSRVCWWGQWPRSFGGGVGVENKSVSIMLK
Method in brief: (§1)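 Compound dissolved in DMSO and sonicated 30 s, then held with each polymerase (final 0.05 U) in 50 mM Tris-HCl pH 7.5, 1 mM DTT, 50% glycerol, 0.1 mM EDTA at 0 °C for 10 min. Reaction with poly(dA)/oligo(dT)12-18 and dTTP ran 60 min at 37 °C (Taq at 74 °C). Activity relative to no-compound control; means ± SEM, four independent experiments.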

[2] = molecular target: DNA polymerase beta (Rattus norvegicus) (UniProt P06766); assay: Inhibition of rat DNA polymerase beta at 200 uM; method in brief: as §1
Homo sapiens [3] = organism: Homo sapiens; assay: Inhibition of human DNA polymerase gamma at 200 uM; method in brief: as §1
Homo sapiens [4] = organism: Homo sapiens; assay: Inhibition of human DNA polymerase epsilon at 200 uM; method in brief: as §1
[5] = molecular target: T2, DNA polymerase kappa (Homo sapiens) (UniProt Q9UBT6); assay: Inhibition of human DNA polymerase kappa at 200 uM; method in brief: as §1
T2 sequence (whole entry): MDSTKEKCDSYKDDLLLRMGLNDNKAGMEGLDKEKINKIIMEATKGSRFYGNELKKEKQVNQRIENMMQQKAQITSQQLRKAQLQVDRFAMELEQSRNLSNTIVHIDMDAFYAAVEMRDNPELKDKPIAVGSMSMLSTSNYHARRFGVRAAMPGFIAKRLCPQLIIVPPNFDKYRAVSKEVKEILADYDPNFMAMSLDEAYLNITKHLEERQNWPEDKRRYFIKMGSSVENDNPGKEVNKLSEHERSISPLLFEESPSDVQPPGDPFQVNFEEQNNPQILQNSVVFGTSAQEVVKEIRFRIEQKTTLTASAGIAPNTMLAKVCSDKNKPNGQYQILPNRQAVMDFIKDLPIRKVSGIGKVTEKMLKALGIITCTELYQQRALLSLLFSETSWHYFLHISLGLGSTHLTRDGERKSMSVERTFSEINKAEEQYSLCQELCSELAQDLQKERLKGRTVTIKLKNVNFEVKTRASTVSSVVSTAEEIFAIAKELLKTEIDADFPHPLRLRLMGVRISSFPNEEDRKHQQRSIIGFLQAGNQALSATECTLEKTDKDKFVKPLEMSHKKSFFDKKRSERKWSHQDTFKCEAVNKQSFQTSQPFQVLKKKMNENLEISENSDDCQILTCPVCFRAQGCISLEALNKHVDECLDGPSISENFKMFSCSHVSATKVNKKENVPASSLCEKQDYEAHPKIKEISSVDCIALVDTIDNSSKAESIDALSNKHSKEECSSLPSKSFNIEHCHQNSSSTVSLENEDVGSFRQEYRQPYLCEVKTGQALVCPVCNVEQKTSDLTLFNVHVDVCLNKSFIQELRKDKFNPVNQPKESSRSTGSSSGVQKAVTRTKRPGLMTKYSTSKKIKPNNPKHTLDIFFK

Oryza sativa = assay: Inhibition of rice DNA polymerase lambda at 200 uM; method in brief: as §1
Oncorhynchus masou = assay: Inhibition of fish DNA polymerase delta at 200 uM; method in brief: as §1
Drosophila melanogaster = assay: Inhibition of fruit fly DNA polymerase beta at 200 uM; method in brief: as §1
Escherichia coli = assay: Inhibition of Escherichia coli DNA polymerase I Klenow fragment at 200 uM; method in brief: as §1
[6] = molecular target: T1, DNA polymerase alpha subunit B (Bos taurus); assay: Inhibition of primase activity of calf polymerase alpha at 200 uM
[7] = system: Human immunodeficiency virus; assay: Inhibition of HIV reverse transcriptase at 200 uM
Homo sapiens [8] = organism: Homo sapiens; assay: Inhibition of human telomerse at 200 uM
Method in brief: (§2)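 Each enzyme (0.05 U) was incubated with 200 μM compound. Activity was expressed as a percentage of the activity without compound (100%). Means ± SEM of four independent experiments.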

Mus musculus = organism: Mus musculus; assay: Inhibition of mouse inosine 5-monophosphate dehydrogenase type 2 at 200 uM; method in brief: as §2
Homo sapiens [9] = organism: Homo sapiens; assay: Inhibition of human topoisomerase type 2 at 200 uM; method in brief: as §2
Bos taurus = organism: Bos taurus; assay: Inhibition of bovine deoxyribonuclease 1 at 200 uM; method in brief: as §2
[10] = system: T7 RNA polymerase (Bacteriophage T7); assay: Inhibition of T7 RNA polymerase at 200 uM
[11] = system: T4 polynucleotide kinase (Bacteriophage T4); assay: Inhibition of T4 polynucleotide kinase at 200 uM

- Activity [1]: inactive
- Activity [2]: inactive
- Activity (Homo sapiens [3]): inactive
- Activity (Homo sapiens [4]): inactive
- Activity [5]: inactive
- Activity (Oryza sativa): Active
- Activity (Oncorhynchus masou): inactive
- Activity (Drosophila melanogaster): inactive
- Activity (Escherichia coli): inactive
- Activity [6]: inactive
- Activity [7]: inactive
- Activity (Homo sapiens [8]): inactive
- Activity (Mus musculus): inactive
- Activity (Homo sapiens [9]): inactive
- Activity (Bos taurus): inactive
- Activity [10]: inactive
- Activity [11]: inactive
Structure (SMILES): C/C(=C\CC[C@H](C)C(=O)O)[C@H]1CC[C@H](C(=O)O)CC1
